Assay [1] deals with T1, tRNA (guanine-N(1)-)-methyltransferase (Mycobacterium tuberculosis (strain ATCC 25618 / H37Rv)) (UniProt P9WFY7).
T1 sequence (whole entry): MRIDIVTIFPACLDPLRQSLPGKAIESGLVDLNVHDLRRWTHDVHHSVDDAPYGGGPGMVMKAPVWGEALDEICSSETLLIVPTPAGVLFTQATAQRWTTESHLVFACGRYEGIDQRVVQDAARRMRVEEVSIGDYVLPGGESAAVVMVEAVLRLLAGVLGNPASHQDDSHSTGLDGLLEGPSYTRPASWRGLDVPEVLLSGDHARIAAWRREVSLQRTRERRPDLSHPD
As to the kind of experiment: Binding affinity to full length Mycobacterium tuberculosis tRNA (guanine(37)-N1)-methyltransferase expressed in Escherichia coli BL21 (DE3) assessed as association rate constant by surface plasmon resonance assay. The procedure, abridged:
(§1)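 SPR at 25 °C. His-tagged TrmD (50 μg/mL) captured on an anti-His antibody surface (about 2200 RU), with a blank reference cell. Buffer: 50 mM Tris-HCl pH 8, 150 mM NaCl, 1 mM MgCl2, 1 mM DTT, 0.05% Tween-20. Analyte in 2-fold dilutions, injected lowest to highest at 30 μL/min, 30 s contact, 240 s dissociation. KD from steady-state affinity fit.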

Assay [2] addresses T2, tRNA (guanine-N(1)-)-methyltransferase (Pseudomonas aeruginosa (strain ATCC 15692 / DSM 22644 / CIP 104116 / JCM14847 / LMG 12228 / 1C / PRS 101 / PAO1)) (UniProt Q9HXQ1).
T2 sequence (whole entry): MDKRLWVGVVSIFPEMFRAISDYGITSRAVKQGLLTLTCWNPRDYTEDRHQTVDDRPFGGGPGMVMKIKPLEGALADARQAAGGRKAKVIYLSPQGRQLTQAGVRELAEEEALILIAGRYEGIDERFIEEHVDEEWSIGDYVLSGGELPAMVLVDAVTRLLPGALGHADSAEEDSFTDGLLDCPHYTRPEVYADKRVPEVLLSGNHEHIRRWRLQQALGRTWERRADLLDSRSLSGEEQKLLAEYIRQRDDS
As to the kind of experiment: Binding affinity to Pseudomonas aeruginosa tRNA (guanine(37)-N1)-methyltransferase (Leu5 to Asp25 residues) expressed in Escherichia coli BL21 (DE3) Rosetta T1R cells assessed as dissociation rate constant by surface plasmon resonance assay. The procedure, abridged:
as §1

In assay [3] the target is T3, tRNA (guanine-N(1)-)-methyltransferase (Staphylococcus aureus (strain NCTC 8325 / PS 47)) (UniProt Q2FZ43).
T3 sequence (whole entry): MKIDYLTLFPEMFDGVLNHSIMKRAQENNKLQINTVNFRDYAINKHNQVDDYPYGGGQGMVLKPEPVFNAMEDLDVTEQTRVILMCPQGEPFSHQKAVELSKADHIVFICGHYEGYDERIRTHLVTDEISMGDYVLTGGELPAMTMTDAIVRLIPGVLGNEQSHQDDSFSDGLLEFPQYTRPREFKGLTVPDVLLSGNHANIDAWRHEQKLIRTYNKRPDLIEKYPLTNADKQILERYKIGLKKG
As to the kind of experiment: Binding affinity to full length Staphylococcus aureus tRNA (guanine(37)-N1)-methyltransferase expressed in Escherichia coli BL21 (DE3) assessed as dissociation rate constant by surface plasmon resonance assay. The procedure, abridged:
as §1

Assay [4] addresses T4, tRNA (guanine-N(1)-)-methyltransferase (Staphylococcus aureus (strain NCTC 8325 / PS 47), UniProt Q2FZ43).
T4 sequence (Q2FZ43 whole entry): T3 sequence (whole entry)
As to the kind of experiment: Binding affinity to full length Staphylococcus aureus tRNA (guanine(37)-N1)-methyltransferase expressed in Escherichia coli BL21 (DE3) by surface plasmon resonance assay. The procedure, abridged: as §1

Assay [5] has as its target T5, tRNA (guanine-N(1)-)-methyltransferase (Mycobacterium tuberculosis (strain ATCC 25618 / H37Rv), UniProt P9WFY7).
T5 sequence (P9WFY7 whole entry): T1 sequence (whole entry)
Description: Binding affinity to full length Mycobacterium tuberculosis tRNA (guanine(37)-N1)-methyltransferase expressed in Escherichia coli BL21 (DE3) by surface plasmon resonance assay. The procedure, abridged:
as §1

In assay [6] the target is T1, tRNA (guanine-N(1)-)-methyltransferase (Mycobacterium tuberculosis (strain ATCC 25618 / H37Rv)). As to the kind of experiment: Binding affinity to full length Mycobacterium tuberculosis tRNA (guanine(37)-N1)-methyltransferase expressed in Escherichia coli BL21 (DE3) assessed as dissociation rate constant by surface plasmon resonance assay. The procedure, abridged:
as §1

Assay [7] has as its target T6, tRNA (guanine-N(1)-)-methyltransferase (Pseudomonas aeruginosa (strain ATCC 15692 / DSM 22644 / CIP 104116 / JCM14847 / LMG 12228 / 1C / PRS 101 / PAO1), UniProt Q9HXQ1).
T6 sequence (Q9HXQ1 whole entry): T2 sequence (whole entry)
As to the kind of experiment: Binding affinity to Pseudomonas aeruginosa tRNA (guanine(37)-N1)-methyltransferase (Leu5 to Asp25 residues) expressed in Escherichia coli BL21 (DE3) Rosetta T1R cells by surface plasmon resonance assay. The procedure, abridged:
as §1

For assay [8], the target named is T2, tRNA (guanine-N(1)-)-methyltransferase (Pseudomonas aeruginosa (strain ATCC 15692 / DSM 22644 / CIP 104116 / JCM14847 / LMG 12228 / 1C / PRS 101 / PAO1)). As to the kind of experiment: Binding affinity to Pseudomonas aeruginosa tRNA (guanine(37)-N1)-methyltransferase (Leu5 to Asp25 residues) expressed in Escherichia coli BL21 (DE3) Rosetta T1R cells assessed as thermal stabilization of protein by measuring change in melting temperature at 2 mM by SYPRO orange based thermal shift assay. The procedure, abridged: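 Thermal shift: 4 μM TrmD with 5× SYPRO Orange and ligand in 50 mM Tris-HCl pH 8, 150 mM NaCl, 1 mM MgCl2, 1 mM DTT, 0.05% Tween-20. Buffer-only control. Heated from 25 to 95 °C in a real-time PCR instrument, and Tm taken as the unfolding midpoint. Ligand levels: SAH 2 mM, inhibitors 0.1 mM.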

Assay [9] has the same target. Description: Binding affinity to Pseudomonas aeruginosa tRNA (guanine(37)-N1)-methyltransferase (Leu5 to Asp25 residues) expressed in Escherichia coli BL21 (DE3) Rosetta T1R cells assessed as association rate constant by surface plasmon resonance assay. The procedure, abridged: as §1
The target of assay [10] is T3, tRNA (guanine-N(1)-)-methyltransferase (Staphylococcus aureus (strain NCTC 8325 / PS 47)). Description: Binding affinity to full length Staphylococcus aureus tRNA (guanine(37)-N1)-methyltransferase expressed in Escherichia coli BL21 (DE3) assessed as association rate constant by surface plasmon resonance assay. The procedure, abridged:
as §1

Regarding `Nc1ncnc2c1ncn2[C@@H]1O[C@H](CSCC[C@H](N)C(=O)O)[C@@H](O)[C@H]1O` [S-ADENOSYLHOMOCYSTEINE], the Ka in assay [1] came out at 7700 M⁻¹ s⁻¹; in assay [9], 55500 M⁻¹ s⁻¹; in assay [10] it was 279000 M⁻¹ s⁻¹. Further, the figures for the Kdiss in [2], in assay [3] and in [6] were 0.326 s⁻¹, 0.92 s⁻¹ and 0.0775 s⁻¹, respectively. The Kd in assay [4] turned out to be 3.3 µM; in [5], 10.1 µM; in [7] it was 5.9 µM. Further, the ΔTm in [8] lay in the range of 4 to 29 °C.

(Values after ChEMBL document CHEMBL4373727, “Thienopyrimidinone Derivatives That Inhibit Bacterial tRNA (Guanine37-N1)-Methyltransferase (TrmD) by Restructuring the Active Site with a Tyrosine-Flipping Mechanism” (J Med Chem, 2019).)
